Assay results as given in ChEMBL document CHEMBL2040768, “Synthesis, antimicrobial and cytotoxic activities of sulfone linked bis heterocycles” (Eur J Med Chem, 2012).
Activity calls are given as the source filed them. The rule behind the calls is not given here.

Tests used:
A549 = assay: Cytotoxicity against human A549 cells up to 0.2 mM after 72 hrs by MTT assay
Penicillium chrysogenum [1] = assay: Antifungal activity against Penicillium chrysogenum at 100 ug/ml after 48 hrs by agar well diffusion method; assay type: functional; conditions: read-out: DIZ
Procedure, shortened: (§1)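 Fungal agar well diffusion. Plates swabbed with fungal culture, 6 mm wells filled with DMSO solutions of compound (50 and 100 per well). Ketoconazole positive and DMSO negative controls. Plates incubated 28 °C for 48 h; zone of inhibition diameter (mm) read, average of duplicates.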

Aspergillus niger [2] = assay: Antifungal activity against Aspergillus niger at 50 ug/ml after 48 hrs by agar well diffusion method; assay type: functional; conditions: read-out: DIZ
Procedure, shortened: as §1

Staphylococcus aureus [3] = assay: Antibacterial activity against Staphylococcus aureus at 50 ug/ml after 24 hrs by agar well diffusion method; assay type: functional; conditions: read-out: DIZ
Procedure, shortened: (§2)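 Agar well diffusion. Nutrient plates swabbed with 24 h broth culture of the bacterium; 6 mm wells bored and loaded with DMSO solutions of compound (wells at 50 and 100 per well). Chloramphenicol positive control, DMSO negative control. Plates held 37 °C, 24 h; inhibition zone diameter (mm) measured, mean of duplicates.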

Penicillium chrysogenum [4] = assay: Antifungal activity against Penicillium chrysogenum at 50 ug/ml after 48 hrs by agar well diffusion method; assay type: functional; conditions: read-out: DIZ
Procedure, shortened: as §1

Bacillus subtilis [5] = assay: Antibacterial activity against Bacillus subtilis at 50 ug/ml after 24 hrs by agar well diffusion method; assay type: functional; conditions: read-out: DIZ
Procedure, shortened: as §2

Pseudomonas aeruginosa [6] = assay: Antibacterial activity against Pseudomonas aeruginosa at 50 ug/ml after 24 hrs by agar well diffusion method; assay type: functional; conditions: read-out: DIZ
Procedure, shortened: as §2

Klebsiella pneumoniae [7] = assay: Antibacterial activity against Klebsiella pneumoniae at 100 ug/ml after 24 hrs by agar well diffusion method; assay type: functional; conditions: read-out: DIZ
Procedure, shortened: as §2

Staphylococcus aureus [8] = assay: Antibacterial activity against Staphylococcus aureus at 100 ug/ml after 24 hrs by agar well diffusion method; assay type: functional; conditions: read-out: DIZ
Procedure, shortened: as §2

Bacillus subtilis [9] = assay: Antibacterial activity against Bacillus subtilis at 100 ug/ml after 24 hrs by agar well diffusion method; assay type: functional; conditions: read-out: DIZ
Procedure, shortened: as §2

Klebsiella pneumoniae [10] = assay: Antibacterial activity against Klebsiella pneumoniae at 50 ug/ml after 24 hrs by agar well diffusion method; assay type: functional; conditions: read-out: DIZ
Procedure, shortened: as §2

Pseudomonas aeruginosa [11] = assay: Antibacterial activity against Pseudomonas aeruginosa at 100 ug/ml after 24 hrs by agar well diffusion method; assay type: functional; conditions: read-out: DIZ
Procedure, shortened: as §2

Aspergillus niger [12] = assay: Antifungal activity against Aspergillus niger at 100 ug/ml after 48 hrs by agar well diffusion method; assay type: functional; conditions: read-out: DIZ
Procedure, shortened: as §1

For `Nn1c(CS(=O)(=O)Nc2ccc(Cl)cc2)nnc1CS(=O)(=O)C1CNN=C1S(=O)(=O)c1ccc(Cl)cc1` (centres undefined), the Activity (A549) was “inactive”, the zone of inhibition at 100 µg/mL (Penicillium chrysogenum [1]) was 32 mm and the zone of inhibition at 50 µg/mL (Aspergillus niger [2]) was 28 mm. It also gave a zone of inhibition at 50 µg/mL (Staphylococcus aureus [3]) of 25 mm, a zone of inhibition at 50 µg/mL (Penicillium chrysogenum [4]) of 29 mm and a zone of inhibition at 50 µg/mL (Bacillus subtilis [5]) of 24 mm. It also gave a zone of inhibition at 50 µg/mL (Pseudomonas aeruginosa [6]) of 21 mm, a zone of inhibition at 100 µg/mL (Klebsiella pneumoniae [7]) of 30 mm and a zone of inhibition at 100 µg/mL (Staphylococcus aureus [8]) of 27 mm. For the same compound, the zone of inhibition at 100 µg/mL (Bacillus subtilis [9]) was 27 mm, the zone of inhibition at 50 µg/mL (Klebsiella pneumoniae [10]) was 28 mm and the zone of inhibition at 100 µg/mL (Pseudomonas aeruginosa [11]) was 24 mm. The zone of inhibition at 100 µg/mL (Aspergillus niger [12]) was 30 mm.
With `Cc1ccc(NS(=O)(=O)Cc2nnc(CS(=O)(=O)c3c[nH]nc3S(=O)(=O)c3ccc(C)cc3)s2)cc1` the Activity (A549) was “inactive”, the zone of inhibition at 100 µg/mL (Penicillium chrysogenum [1]) was 13 mm and the zone of inhibition at 50 µg/mL (Aspergillus niger [2]) was 10 mm. The zone of inhibition at 50 µg/mL (Staphylococcus aureus [3]) was 12 mm, the zone of inhibition at 50 µg/mL (Penicillium chrysogenum [4]) was 11 mm and the zone of inhibition at 50 µg/mL (Bacillus subtilis [5]) was 10 mm. The zone of inhibition at 50 µg/mL (Pseudomonas aeruginosa [6]) was 8 mm, the zone of inhibition at 100 µg/mL (Klebsiella pneumoniae [7]) was 15 mm and the zone of inhibition at 100 µg/mL (Staphylococcus aureus [8]) was 14 mm. It also gave a zone of inhibition at 100 µg/mL (Bacillus subtilis [9]) of 13 mm, a zone of inhibition at 50 µg/mL (Klebsiella pneumoniae [10]) of 13 mm and a zone of inhibition at 100 µg/mL (Pseudomonas aeruginosa [11]) of 11 mm. It also gave a zone of inhibition at 100 µg/mL (Aspergillus niger [12]) of 13 mm.
`O=S(=O)(Cc1nnc(CS(=O)(=O)c2c[nH]nc2S(=O)(=O)c2ccc(Cl)cc2)o1)Nc1ccc(Cl)cc1` was tested, and the Activity (A549) was “inactive”, the zone of inhibition at 100 µg/mL (Penicillium chrysogenum [1]) was 24 mm and the zone of inhibition at 50 µg/mL (Aspergillus niger [2]) was 20 mm. The zone of inhibition at 50 µg/mL (Staphylococcus aureus [3]) was 20 mm, the zone of inhibition at 50 µg/mL (Penicillium chrysogenum [4]) was 21 mm and the zone of inhibition at 50 µg/mL (Bacillus subtilis [5]) was 21 mm. For the same compound, the zone of inhibition at 50 µg/mL (Pseudomonas aeruginosa [6]) was 19 mm, the zone of inhibition at 100 µg/mL (Klebsiella pneumoniae [7]) was 24 mm and the zone of inhibition at 100 µg/mL (Staphylococcus aureus [8]) was 23 mm. The zone of inhibition at 100 µg/mL (Bacillus subtilis [9]) was 22 mm, the zone of inhibition at 50 µg/mL (Klebsiella pneumoniae [10]) was 23 mm and the zone of inhibition at 100 µg/mL (Pseudomonas aeruginosa [11]) was 21 mm. The zone of inhibition at 100 µg/mL (Aspergillus niger [12]) was 23 mm.
`O=S(=O)(Cc1nnc(CS(=O)(=O)C2CNN=C2S(=O)(=O)c2ccc(Cl)cc2)o1)Nc1ccc(Cl)cc1` (centres undefined) was tested, and the Activity (A549) was “inactive”, the zone of inhibition at 100 µg/mL (Penicillium chrysogenum [1]) was 24 mm and the zone of inhibition at 50 µg/mL (Aspergillus niger [2]) was 20 mm. For the same compound, the zone of inhibition at 50 µg/mL (Staphylococcus aureus [3]) was 17 mm, the zone of inhibition at 50 µg/mL (Penicillium chrysogenum [4]) was 22 mm and the zone of inhibition at 50 µg/mL (Bacillus subtilis [5]) was 17 mm. The zone of inhibition at 50 µg/mL (Pseudomonas aeruginosa [6]) was 17 mm, the zone of inhibition at 100 µg/mL (Klebsiella pneumoniae [7]) was 24 mm and the zone of inhibition at 100 µg/mL (Staphylococcus aureus [8]) was 18 mm. It also gave a zone of inhibition at 100 µg/mL (Bacillus subtilis [9]) of 20 mm, a zone of inhibition at 50 µg/mL (Klebsiella pneumoniae [10]) of 22 mm and a zone of inhibition at 100 µg/mL (Pseudomonas aeruginosa [11]) of 19 mm. The zone of inhibition at 100 µg/mL (Aspergillus niger [12]) was 23 mm.
In the case of `Cc1ccc(NS(=O)(=O)Cc2nnc(CS(=O)(=O)c3c[nH]cc3S(=O)(=O)c3ccc(C)cc3)s2)cc1`, the Activity (A549) is reported as “inactive”, the zone of inhibition at 100 µg/mL (Penicillium chrysogenum [1]) is reported as 19 mm and the zone of inhibition at 50 µg/mL (Aspergillus niger [2]) is reported as 14 mm. It also gave a zone of inhibition at 50 µg/mL (Staphylococcus aureus [3]) of 14 mm, a zone of inhibition at 50 µg/mL (Penicillium chrysogenum [4]) of 16 mm and a zone of inhibition at 50 µg/mL (Bacillus subtilis [5]) of 17 mm. It also gave a zone of inhibition at 50 µg/mL (Pseudomonas aeruginosa [6]) of 13 mm, a zone of inhibition at 100 µg/mL (Klebsiella pneumoniae [7]) of 21 mm and a zone of inhibition at 100 µg/mL (Staphylococcus aureus [8]) of 16 mm. It also gave a zone of inhibition at 100 µg/mL (Bacillus subtilis [9]) of 19 mm, a zone of inhibition at 50 µg/mL (Klebsiella pneumoniae [10]) of 19 mm and a zone of inhibition at 100 µg/mL (Pseudomonas aeruginosa [11]) of 14 mm. For the same compound, the zone of inhibition at 100 µg/mL (Aspergillus niger [12]) was 17 mm.
In the case of `Cc1ccc(NS(=O)(=O)Cc2nnc(CS(=O)(=O)/C=C/S(=O)(=O)c3ccc(C)cc3)n2N)cc1`, the Activity (A549) is reported as “inactive”, the zone of inhibition at 100 µg/mL (Penicillium chrysogenum [1]) is reported as 25 mm and the zone of inhibition at 50 µg/mL (Aspergillus niger [2]) is reported as 19 mm. The zone of inhibition at 50 µg/mL (Staphylococcus aureus [3]) was 20 mm, the zone of inhibition at 50 µg/mL (Penicillium chrysogenum [4]) was 22 mm and the zone of inhibition at 50 µg/mL (Bacillus subtilis [5]) was 23 mm. For the same compound, the zone of inhibition at 50 µg/mL (Pseudomonas aeruginosa [6]) was 15 mm, the zone of inhibition at 100 µg/mL (Klebsiella pneumoniae [7]) was 27 mm and the zone of inhibition at 100 µg/mL (Staphylococcus aureus [8]) was 22 mm. The zone of inhibition at 100 µg/mL (Bacillus subtilis [9]) was 25 mm, the zone of inhibition at 50 µg/mL (Klebsiella pneumoniae [10]) was 25 mm and the zone of inhibition at 100 µg/mL (Pseudomonas aeruginosa [11]) was 17 mm. The zone of inhibition at 100 µg/mL (Aspergillus niger [12]) was 23 mm.
For `O=S(=O)(Cc1nnc(CS(=O)(=O)c2c[nH]cc2S(=O)(=O)c2ccc(Cl)cc2)o1)Nc1ccc(Cl)cc1`, the Activity (A549) was “inactive”, the zone of inhibition at 100 µg/mL (Penicillium chrysogenum [1]) was 26 mm and the zone of inhibition at 50 µg/mL (Aspergillus niger [2]) was 21 mm. It also gave a zone of inhibition at 50 µg/mL (Staphylococcus aureus [3]) of 18 mm, a zone of inhibition at 50 µg/mL (Penicillium chrysogenum [4]) of 22 mm and a zone of inhibition at 50 µg/mL (Bacillus subtilis [5]) of 17 mm. For the same compound, the zone of inhibition at 50 µg/mL (Pseudomonas aeruginosa [6]) was 18 mm, the zone of inhibition at 100 µg/mL (Klebsiella pneumoniae [7]) was 25 mm and the zone of inhibition at 100 µg/mL (Staphylococcus aureus [8]) was 20 mm. It also gave a zone of inhibition at 100 µg/mL (Bacillus subtilis [9]) of 21 mm, a zone of inhibition at 50 µg/mL (Klebsiella pneumoniae [10]) of 23 mm and a zone of inhibition at 100 µg/mL (Pseudomonas aeruginosa [11]) of 20 mm. It also gave a zone of inhibition at 100 µg/mL (Aspergillus niger [12]) of 24 mm.
`Nn1c(CS(=O)(=O)Nc2ccccc2)nnc1CS(=O)(=O)c1c[nH]cc1S(=O)(=O)c1ccccc1` was tested, and the Activity (A549) was “inactive”, the zone of inhibition at 100 µg/mL (Penicillium chrysogenum [1]) was 22 mm and the zone of inhibition at 50 µg/mL (Aspergillus niger [2]) was 18 mm. The zone of inhibition at 50 µg/mL (Staphylococcus aureus [3]) was 17 mm, the zone of inhibition at 50 µg/mL (Penicillium chrysogenum [4]) was 19 mm and the zone of inhibition at 50 µg/mL (Bacillus subtilis [5]) was 20 mm. For the same compound, the zone of inhibition at 50 µg/mL (Pseudomonas aeruginosa [6]) was 15 mm, the zone of inhibition at 100 µg/mL (Klebsiella pneumoniae [7]) was 24 mm and the zone of inhibition at 100 µg/mL (Staphylococcus aureus [8]) was 19 mm. For the same compound, the zone of inhibition at 100 µg/mL (Bacillus subtilis [9]) was 22 mm, the zone of inhibition at 50 µg/mL (Klebsiella pneumoniae [10]) was 22 mm and the zone of inhibition at 100 µg/mL (Pseudomonas aeruginosa [11]) was 16 mm. The zone of inhibition at 100 µg/mL (Aspergillus niger [12]) was 20 mm.
